The text below walks through data of ChEMBL document CHEMBL5576156, “New pyrazole-pyridazine hybrids as selective COX-2 inhibitors: design, synthesis, molecular docking, in silico studies and investigation of their anti-inflammatory potential by evaluation of TNF-α, IL-6, PGE-2 and NO in LPS-induced RAW264.7 macrophages” (RSC Med Chem, 2024).

The subject of one test is Rattus norvegicus. Put plainly: Antiinflammatory activity against carrageenin-induced rat paw edema at 10 mg/kg, po pretreated with carrageenin for 1 hr followed by compound addition and measured after 3 hrs. The test is classed as functional.
In test [1] the test system is RAW264.7. Put plainly: Antiinflammatory activity in LPS-induced mouse RAW264.7 cells assessed as inhibition of NO production at 20 uM pretreated for 2 hrs followed by LPS stimulation and measured after 24 hrs by Griess reagent based assay. The test is classed as functional. Set-up: scale not given: the % may be the effect or the level left. The conditions noted are these: time 26 hrs. Summed up: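 RAW264.7 cells pretreated with compound for 2 h, then stimulated with LPS 1 μg mL−1 for 24 h. Culture medium was mixed 1:1 with Griess reagent and held 10 min at room temperature. Absorbance at 540 nm was read as the NO indicator.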

The test system of test [2] is RAW264.7. Put plainly: Antiinflammatory activity against LPS induced mouse RAW264.7 cells assessed as decrease in TNFalpha production at 50 uM after 24 hrs by ELISA. The test is classed as functional. Also on record: scale not given: the % may be the effect or the level left. The gist of the method: (§1)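 RAW264.7 cells seeded at 5 × 10^3 per well and held 24 h at 37 °C, 5% CO2. Test compound given at 50 μM together with LPS 1 μg mL−1. Untreated cells were the blank, and LPS + DMSO (0.1% v/v final) was the negative control. IL-6, PGE-2 and TNF-α in the medium were measured by ELISA kits 24 h after treatment.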

Test [3] deals with RAW264.7. The test can be described thus: Antiinflammatory activity against LPS induced mouse RAW264.7 cells assessed as decrease in PGE2 production at 50 uM after 24 hrs by ELISA. The test is classed as functional. Also on record: scale not given: the % may be the effect or the level left. The gist of the method: as §1
Test [4] has as its system RAW264.7. Put plainly: Antiinflammatory activity against LPS induced mouse RAW264.7 cells assessed as decrease in IL6 production at 50 uM after 24 hrs by ELISA. Also on record: scale not given: the % may be the effect or the level left. The test is classed as functional. The gist of the method:
as §1

Test [5] addresses T1, Prostaglandin G/H synthase 2 (Homo sapiens) (UniProt P35354).
T1 sequence (whole entry): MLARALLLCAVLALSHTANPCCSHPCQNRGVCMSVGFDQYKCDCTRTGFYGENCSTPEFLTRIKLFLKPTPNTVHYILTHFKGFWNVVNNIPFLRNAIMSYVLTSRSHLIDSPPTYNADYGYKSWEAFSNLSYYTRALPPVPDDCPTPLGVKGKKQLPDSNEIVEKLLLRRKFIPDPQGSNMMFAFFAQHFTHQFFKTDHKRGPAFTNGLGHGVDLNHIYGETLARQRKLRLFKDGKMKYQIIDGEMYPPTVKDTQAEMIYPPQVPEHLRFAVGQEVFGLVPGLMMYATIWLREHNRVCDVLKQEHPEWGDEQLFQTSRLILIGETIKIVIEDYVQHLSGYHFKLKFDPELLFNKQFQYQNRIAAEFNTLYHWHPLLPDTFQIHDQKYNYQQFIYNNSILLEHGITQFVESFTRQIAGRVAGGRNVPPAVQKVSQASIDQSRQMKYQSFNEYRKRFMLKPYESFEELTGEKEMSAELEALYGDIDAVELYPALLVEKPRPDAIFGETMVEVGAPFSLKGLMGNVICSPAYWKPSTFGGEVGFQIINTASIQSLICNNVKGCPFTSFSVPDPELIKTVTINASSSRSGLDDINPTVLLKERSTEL
Put plainly: Inhibition of COX-2 in human whole blood at 8 uM incubated for 24 hrs by immunoassay relative to control. The test is classed as tissue-based.

Molecules are shown by their SMILES.

For `Cc1cc(C)n(-c2ccc(=O)n(CC(=O)NCc3ccccc3)n2)n1`, the Activity in the test on Rattus norvegicus is given as 84%.

With `COc1cc(/C=N/C2=NN=C(N)C2c2ccc(Cl)nn2)cc(OC)c1OC` (stereo unspecified), the Activity with RAW264.7 [1] is reported as 70%; with RAW264.7 [2], 70%; in the test with RAW264.7 [3] it was 64%; with RAW264.7 [4], 78%.

With `Cc1ccc(-c2cc(C(F)(F)F)nn2-c2ccc(S(N)(=O)=O)cc2)cc1` [CELECOXIB], the figures for the Activity in the test with RAW264.7 [2], in the test on RAW264.7 [3] and with RAW264.7 [4] were 75%, 69% and 83%, respectively.

For `NC1=NN=C(/N=C/c2ccc(Br)cc2)C1c1ccc(Cl)nn1` (stereo unspecified), the Activity in the test with RAW264.7 [1] came to 53%; with RAW264.7 [2] it was 65%; in the test on RAW264.7 [3], 60%; with RAW264.7 [4], 65%.

`COc1cc(/C=N/C2=NNC(=O)C2c2ccc(Cl)nn2)cc(OC)c1OC` (stereo unspecified): the results for the Activity in the test with RAW264.7 [2], with RAW264.7 [3] and in the test with RAW264.7 [4] were 48%, 44% and 62%, respectively.

With `Cc1ccc(-c2cc(C(F)(F)F)nn2C2=NNC(Cl)C=C2)cc1` (stereo unspecified), the inhibition in test [5] was 78%.
